Bioassay records (PubChem)
SUMO1-SIM PPI = SUMO1-SIM interaction modulation; P63165; SUMO1 binding to a labelled peptide, TR-FRET, 1 h; inhibition, % at 20 µM; hit rate 0.33% among 360,000; AID 602429; in the data active = inhibition above about 37%
Target sequence (P63165 whole entry, looked up): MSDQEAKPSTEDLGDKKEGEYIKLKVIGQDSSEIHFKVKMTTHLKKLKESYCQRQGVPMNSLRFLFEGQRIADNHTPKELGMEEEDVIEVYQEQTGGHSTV
Scp1 inh = Scp-1 (human) phosphatase inhibition. Recombinant Scp1, phosphopeptide, malachite green phosphate absorbance. inhibition, % at 20 µM. hit rate 0.88% among 340,000. AID 493091;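 active = inhibition above about 50% at 20 µM, limit read from the data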;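 note: plate controls were DMSO wells with enzyme for no effect and wells lacking enzyme for full effect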
Target sequence (Q9GZU7 76-261 limits assumed): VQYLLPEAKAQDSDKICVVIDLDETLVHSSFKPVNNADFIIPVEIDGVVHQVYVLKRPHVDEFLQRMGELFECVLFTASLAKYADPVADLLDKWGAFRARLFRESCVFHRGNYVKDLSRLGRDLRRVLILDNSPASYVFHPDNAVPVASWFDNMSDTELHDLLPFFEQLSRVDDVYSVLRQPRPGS
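Times: enzyme reaction 45 min at room temperature, colour 5 min, stabilisation 30 min. Material: SCP-1 catalytic fragment, aa 76-261. Medium: Acidic Tris acetate buffer with magnesium and detergent. Signal: colorimetric free-phosphate detection, absorbance 630 nm. Read-out basis: % inhibition of SCP-1 phosphate liberation. Reagent: Phosphorylated 17-residue peptide substrate.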
DNMT1 block = inhibitors of human DNMT1. P26358. DNMT1 molecular beacon, Hinp1I cleavage, fluorescence. inhibition (reported as % activation of signal), % at 10 µM. hit rate 0.83% among 360,000; in the data active = inhibition above about 50%
LMPTP block = LMPTP (human) inhibition; hit rate 0.22% among 360,000; inhibition, % at 20 µM; recombinant LMPTP-A, OMFP fluorogenic substrate, fluorescence intensity; P24666;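 active = compounds that cut the enzyme signal by at least half of the control window in the single-dose screen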;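 note: plate controls were DMSO wells with enzyme plus substrate for no effect and substrate without enzyme for full effect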
Target sequence (P24666 whole entry, looked up): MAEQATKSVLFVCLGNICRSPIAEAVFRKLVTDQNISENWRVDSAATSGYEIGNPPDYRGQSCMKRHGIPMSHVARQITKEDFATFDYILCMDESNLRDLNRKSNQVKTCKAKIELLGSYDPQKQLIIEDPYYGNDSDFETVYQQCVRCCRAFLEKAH
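material = LMPTP-A | quantity = 0.625 nM enzyme | reagent = OMFP substrate, 400 µM final | buffer or medium = Bis-Tris pH 6.0, DTT, detergent | detection = endpoint fluorescence intensity from OMFP dephosphorylation | dosing = single 20 µM dose | read-out basis = % inhibition relative to no-enzyme and uninhibited control wells | control set = no-enzyme and uninhibited controls | timing = 50 min at room temperature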
STEP block = inhibitors of human striatal-enriched phosphatase STEP; P54829; hit rate 0.25% among 360,000; inhibition, % at 20 µM; recombinant STEP, OMFP fluorogenic substrate, fluorescence;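 active = inhibition at 20 µM, scaled per plate between control wells, above about 37%, limit read from the data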;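 note: 0% = DMSO with enzyme and substrate and 100% = substrate only without enzyme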
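Measure: Control-normalized % inhibition with plate pattern correction | Test system: STEP phosphatase, cell-free reaction | Medium: pH 6.0 Bis-Tris with DTT and Tween 20 | Technique: Fluorescence, 480/540 nm | Times: Reaction 20 min, ambient temperature | Doses: Single compound dose of 20 µM, 1% DMSO final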
Scp-1 conf = Scp-1 (human) inhibition, single-dose confirmed; shares compounds with Scp1 inh; recombinant SCP-1 catalytic domain, phosphate release, malachite green absorbance; inhibition, % at 20 µM; hit rate 61% among 2,500; AID 540281;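 note: plate controls were DMSO with enzyme for no effect and buffer wells lacking enzyme for full effect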
MG interference = colorimetric interference in Scp-1 counter-screen. shares compounds with Scp1 inh. apparent inhibition (interference), % at 20 µM. Colorimetric interference counterscreen, malachite green absorbance 630 nm. 2,500 tested, under 10 active;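 note: compounds added after enzyme reaction finished so only phosphate colour detection is probed; plate controls were DMSO wells with completed Scp-1 reaction for no effect and substrate wells lacking enzyme for full effect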
Scp1 DSF = Scp-1 (human) binding by thermal shift; shares compounds with Scp1 inh; Recombinant SCP1, Sypro Orange thermal shift Tm; thermal shift relative to vanadate control, % at 40 µM; hit rate 25% among 1,500; AID 540329;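 active = substances whose mean melting-temperature shift, as a percentage of the reference inhibitor's shift, reaches about 5.3%, limit read from the data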;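 note: 0% = Tm of DMSO wells and 100% = Tm with sodium orthovanadate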
* marks the source's active call; other numbers are inactive results; · = not tested or not shown. Only some compounds are listed: those with a hit (about 1.7% of all), similar ones and a draw of the others.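 Rule for the calls, unless noted: active = inhibition of at least 30% at 20 µM; inactive = the rest.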

SMILES | SUMO1-SIM PPI | Scp1 inh | DNMT1 block | LMPTP block | STEP block | Scp-1 conf | MG interference | others
Cn1c(N)c(C(=O)COC(=O)CSc2ccc3ccccc3c2)c(=O)n(C)c1=O | -1 | -9 | 0 | 0 | 1 | · | ·
COc1ccc2[nH]c(=O)c(CN(C(=O)c3ccco3)C(C)C)cc2c1 | 4 | 60* | 7 | -1 | -2 | 4 | -11
O=C(Nc1nc2ccsc2c(=O)s1)c1ccc(F)cc1 | 1 | 96* | 12 | 65* | 98* | 51* | -10 | Scp1 DSF=-6
Cn1nnnc1SCC1=C(C(=O)O)N2C(=O)C(NC(=O)C3CC3c3ccccc3)C2SC1 (stereo not drawn) | 1 | 59* | 27 | -1 | 4 | 70* | 0 | Scp1 DSF=2
COc1cc([N+](=O)[O-])ccc1NC(=S)NNC(=O)c1ccc2c(c1)OCO2 | -32 | -8 | -1 | -1 | 0 | · | ·
CC(C)c1cc(C(=O)NC2CCCCC2)no1 | -2 | 73* | 2 | 0 | 0 | -7 | -4
NNC(=O)Cn1c(-c2ccccc2)cc(=O)n2ncnc12 | 2 | 69* | 2 | -2 | -1 | -6 | -5
Cc1ccc(O)c(C(=O)c2cnn(C(=O)COc3ccc(Cl)cc3)c2)c1 | 1 | 82* | 22 | 25 | 32 | 73* | -13 | Scp1 DSF=-15
Cc1ccccc1N1C(S)=C(C#N)C(=O)NC12CCCCC2 | 0 | -2 | -1 | -1 | 2 | · | ·
c1ccc(CCn2nnnc2C(c2cccs2)N2CCN(Cc3ccc4c(c3)OCO4)CC2)cc1 (stereo not drawn) | -5 | 67* | -4 | 1 | -1 | 23 | 6
Nc1nccc(SCc2ccc(Cl)cc2Cl)n1 | 4 | -2 | -9 | 0 | -2 | · | ·
Cn1ncc(Cl)c1C(=O)Nc1cccc(Cl)c1 | -2 | -10 | -9 | -1 | 2 | · | ·
CCCc1cc(=O)oc2cc(OCC(=O)NC(Cc3c[nH]c4ccc(O)cc34)C(=O)O)c(Cl)cc12 (stereo not drawn) | 11 | 55* | 3 | 0 | 0 | 51* | 1 | Scp1 DSF=11*
CC(C)C(=O)Nc1ccc(C(=O)N/N=C/c2cc(Br)cc(Br)c2O)cc1 | 0 | 55* | 41 | -1 | 14 | 16 | -18
CC(=O)Nc1ccc2ccccc2c1[N+](=O)[O-] | -16 | -12 | 1 | -1 | -3 | · | ·
COCCN(C(=O)COC(=O)Cc1coc2cc3c(cc12)CCC3)c1c(N)n(Cc2ccccc2)c(=O)[nH]c1=O | 11 | 67* | 31 | 18 | 24 | 55* | -22 | Scp1 DSF=-25
Cc1nc2c(c(=O)n1CCC1=CCCCC1)c1nc3ccccc3nc1n2/N=C/c1ccccc1 | -11 | 3 | 13 | 3 | 4 | · | ·
O=C(NNC1OC(CO)C(O)C(O)C1O)c1cccc(Br)c1 (stereo not drawn) | 1 | -19 | 6 | -1 | -3 | 10 | 1
CCOc1ccccc1NC(=O)C(NCC1(N2CCCCC2)CCCCC1)c1ccccc1 (stereo not drawn) | 8 | 65* | 2 | -1 | 2 | -13 | -11
CCOC(=O)c1ccc(/C=C2/C=C(c3ccccc3)N(c3ccc(Cl)c(C(=O)O)c3)C2=O)cc1 | 27 | 52* | 35 | 1 | -3 | 72* | -13 | Scp1 DSF=-6
C=CCn1c(SCc2nc3sc(C(=O)O)c(C)c3c(=O)[nH]2)nnc1-c1ccc(C(C)(C)C)cc1 | 16 | 69* | 11 | 1 | 8 | 55* | -14 | Scp1 DSF=1
COc1cccc(C(C(=O)NC2CCCC2)N(CC2CCCO2)C(=O)Cc2cccs2)c1 (stereo not drawn) | 5 | -5 | 3 | -1 | 4 | · | ·
O=C(C[n+]1ccc2ccccc2c1)c1cccc2ccccc12 | -21 | 3 | -4 | 2 | -1 | · | ·
COc1ccc(/C=C2\SC(=O)N(CC(=O)NCCCn3ccnc3)C2=O)cc1 | -38 | -5 | 1 | 2 | -1 | · | ·
COc1ccccc1NC(=O)c1cc(=O)[nH]c2ccccc12 | 1 | -10 | -16 | -1 | 4 | · | ·
SMILES | SUMO1-SIM PPI | Scp1 inh | DNMT1 block | LMPTP block | STEP block | Scp-1 conf | MG interference | others
CCCN(CCC)S(=O)(=O)c1ccc(C)cc1 | 1 | -6 | 3 | -1 | 2 | · | ·
Cc1cc(C(=O)COC(=O)/C=C/c2ccco2)c(C)n1C | -31 | -1 | 14 | 1 | -2 | · | ·
COc1ccc(-c2csc3ncnc(N4CCN(c5ccccc5[N+](=O)[O-])CC4)c23)cc1 | -4 | 16 | 0 | 7 | 0 | · | ·
Cc1cccc(C)c1NC(=O)CN1C(=O)S/C(=C\c2cccn2-c2cccc(C(=O)O)c2)C1=O | -16 | 58* | 23 | 0 | 18 | 81* | -13 | Scp1 DSF=6.6*
C=CCc1cc(/C=C/c2nc(O)c([N+](=O)[O-])c(=O)[nH]2)cc(OC)c1O | 15 | 64* | 31 | -5 | 3 | 59* | -12 | Scp1 DSF=11*
O=C(/C=C/c1ccccc1Cl)N1CCOCC1 | 1 | -6 | 1 | 0 | -1 | · | ·
CCOc1ccc(C(=O)Nc2cccc(-c3cc4ccccc4oc3=O)c2)cc1[N+](=O)[O-] | -5 | 93* | -1 | 2 | 9 | 28 | -11
COc1nc(=O)n(C2CCCO2)cc1C (stereo not drawn) | 1 | 85* | 0 | 0 | -2 | -11 | -7
CCOC(=O)c1c(NC(=O)COC(=O)c2ccc(NC(=O)CC#N)cc2)sc(C(=O)NC)c1C | 57* | 58* | -10 | 40 | 1 | 62* | -13 | Scp1 DSF=-2
Cc1cc(C)c(NC(=S)N(CCc2ccncc2)C(C)C)c(C)c1 | 9 | 61* | -1 | -4 | 17 | -19 | -17
N#CCSc1nc2ccccc2c(=O)n1CCCC(=O)NCc1ccco1 | -2 | 0 | 7 | -1 | -4 | · | ·
CC1=CN2C(=N)/C(=C/c3ccco3)C(=O)N=C2S1 | -17 | 6 | 6 | 1 | -4 | · | ·
O=S1(=O)CC(N2CCN(CCO)CC2)CN1C1CCCCC1 (stereo not drawn) | 4 | · | 0 | 0 | -1 | · | ·
CN1CCN(C(=O)C[C@@H]2C=C[C@H](NS(=O)(=O)c3cccc(F)c3)[C@@H](CO)O2)CC1 | 10 | · | · | -4 | · | · | ·
CC(=O)NC(CC(=O)OCC(=O)Nc1ccc2c(c1)OCO2)c1ccccc1 (stereo not drawn) | -3 | -12 | -2 | -1 | 0 | · | ·
